Calls of active or inactive are those of the source. The calls are words filed in the database; no cut-off is given here.
Tests used:
[1] = test system: MGC-803; experiment: Cytotoxicity against human MGC803 cells after 48 hrs by MTT assay; assay type: functional, cell-based; details: MGC-803, 48 h
How it was run: (§1)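 Log-phase cells were seeded at about 1 × 10⁵ cells/mL in 96-well plates and allowed to settle 12 h at 37 °C in 5% CO₂. Compounds were added at five concentrations for 48 h. Absorbance was read at dual wavelength 570/630 nm. Survival was expressed as a percentage of control, and IC50 was calculated by the Bliss method (n = 5). Each test was run in triplicate.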

[2] = test system: NCI-H460; experiment: Induction of apoptosis in human NCI-H460 cells assessed as live cells at 5 uM after 24 hrs by Annexin V-FITC/propidium iodide staining based flow cytometric method (reference value: 95.8%); assay type: functional
[3] = test system: NCI-H460; experiment: Induction of apoptosis in human NCI-H460 cells assessed as early apoptotic cells at 10 uM after 24 hrs by Annexin V-FITC/propidium iodide staining based flow cytometric method (reference value: 1.55%); assay type: functional
[4] = test system: NCI-H460; experiment: Disruption of mitochondrial membrane potential in human NCI-H460 cells assessed as collapse of mitochondrial membrane potential at 10 uM after 24 hrs by JC-1 staining based flow cytometric method (reference value: 1.98%); assay type: functional
How it was run: (§2)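 NCI-H460 cells were treated 24 h at 5 or 10 µM, with untreated cells as control. The medium was replaced, and the JC-1 probe was added 20 min later. Cells were then pelleted at 2000 rpm, washed twice in ice-cold PBS and analysed by flow cytometry with excitation at 488 nm and emission at 530 and 590 nm.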

[5] = test system: NCI-H460; experiment: Cell cycle arrest in human NCI-H460 cells assessed as accumulation at S-phase at 5 uM after 48 hrs by propidium iodide staining based flow cytometric method (reference value: 21.79%); assay type: functional
[6] = test system: NCI-H460; experiment: Induction of apoptosis in human NCI-H460 cells after 24 hrs by Annexin V-FITC/propidium iodide staining based flow cytometric method; assay type: functional, cell-based
[7] = test system: T-24; experiment: Cytotoxicity against human T24 cells after 48 hrs by MTT assay; assay type: functional, cell-based; details: T-24, 48 h; how it was run: as §1
[8] = Cytotoxicity against human HeLa/TR cells after 48 hrs by MTT assay; assay type: functional, cell-based; how it was run: as §1
[9] = test system: NCI-H460; experiment: Cell cycle arrest in human NCI-H460 cells assessed as accumulation at G1-phase at 5 uM after 48 hrs by propidium iodide staining based flow cytometric method (reference value: 75.84%); assay type: functional
[10] = test system: NCI-H460; experiment: Cytotoxicity against human NCI-H460 cells after 48 hrs by MTT assay; assay type: functional, cell-based; details: NCI-H460, 48 h; how it was run: as §1
[11] = test system: NCI-H460; experiment: Disruption of mitochondrial membrane potential in human NCI-H460 cells assessed as collapse of mitochondrial membrane potential at 5 uM after 24 hrs by JC-1 staining based flow cytometric method (reference value: 1.98%); assay type: functional; how it was run: as §2
[12] = test system: NCI-H460; experiment: Induction of apoptosis in human NCI-H460 cells assessed as down regulation of Bcl2 expression after 48 hrs by Western blot method; assay type: functional, cell-based
How it was run: (§3)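 NCI-H460 cells were treated 48 h at various concentrations. Cells were washed in ice-cold PBS and lysed on ice for 20 min, and lysates were spun at 20000 g and 4 °C for 5 min. Protein was quantified by BCA, and equal amounts were run on 12% SDS-PAGE and transferred to PVDF. Membranes were blocked in 5% milk/TBST, probed overnight at 4 °C with primary antibodies (β-actin as reference), then with peroxidase secondary for 2 h. Bands were detected by chemiluminescence.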

[13] = test system: NCI-H460; experiment: Induction of apoptosis in human NCI-H460 cells assessed as increase in cleaved caspase-9 expression at 5 to 10 uM after 48 hrs by Western blot method; assay type: functional, cell-based; how it was run: as §3
[14] = test system: NCI-H460; experiment: Induction of apoptosis in human NCI-H460 cells assessed as increase in cleaved caspase-3 expression at 5 to 10 uM after 48 hrs by Western blot method; assay type: functional, cell-based; how it was run: as §3
[15] = test system: NCI-H460; experiment: Induction of apoptosis in human NCI-H460 cells assessed as live cells at 10 uM after 24 hrs by Annexin V-FITC/propidium iodide staining based flow cytometric method (reference value: 95.8%); assay type: functional
[16] = test system: NCI-H460; experiment: Induction of apoptosis in human NCI-H460 cells assessed as late apoptotic cells at 5 uM after 24 hrs by Annexin V-FITC/propidium iodide staining based flow cytometric method (reference value: 0.839%); assay type: functional
[17] = test system: NCI-H460; experiment: Cell cycle arrest in human NCI-H460 cells assessed as accumulation at S-phase at 10 uM after 48 hrs by propidium iodide staining based flow cytometric method (reference value: 21.79%); assay type: functional
[18] = test system: HeLa; experiment: Resistant factor, ratio of IC50 for human HeLa/TR cells to IC50 for human HeLa cells; assay type: functional
How it was run: (§4)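 The resistance index is IC50 on the paclitaxel-resistant line divided by IC50 on the parental sensitive line (A549 or HeLa). Both IC50 values come from the 48 h, five-concentration growth assay with 570/630 nm absorbance read-out and Bliss-method calculation.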

[19] = test system: A549/TR; experiment: Cytotoxicity against human A549/TR cells after 48 hrs by MTT assay; assay type: functional, cell-based; how it was run: as §1
[20] = test system: NCI-H460; experiment: Disruption of mitochondrial membrane potential in human NCI-H460 cells assessed as intact mitochondrial membrane potential at 5 uM after 24 hrs by JC-1 staining based flow cytometric method (reference value: 11.9%); assay type: functional; how it was run: as §2
[21] = test system: NCI-H460; experiment: Cell cycle arrest in human NCI-H460 cells assessed as accumulation at G1-phase at 10 uM after 48 hrs by propidium iodide staining based flow cytometric method (reference value: 75.84%); assay type: functional
[22] = test system: NCI-H460; experiment: Induction of apoptosis in human NCI-H460 cells assessed as upregulation of Bax expression after 48 hrs by Western blot method; assay type: functional, cell-based; how it was run: as §3
[23] = test system: L02; experiment: Cytotoxicity against human HL7702 cells after 48 hrs by MTT assay; assay type: cell-based; details: L02, 48 h; how it was run: as §1
[24] = test system: NCI-H460; experiment: Cell cycle arrest in human NCI-H460 cells assessed as accumulation at G2-phase at 10 uM after 48 hrs by propidium iodide staining based flow cytometric method (reference value: 2.37%); assay type: functional
[25] = test system: NCI-H460; experiment: Cell cycle arrest in human NCI-H460 cells assessed as increase in accumulation at G2-phase after 48 hrs by propidium iodide staining based flow cytometric method; assay type: functional
[26] = test system: NCI-H460; experiment: Cell cycle arrest in human NCI-H460 cells assessed as accumulation at G2-phase at 5 uM after 48 hrs by propidium iodide staining based flow cytometric method (reference value: 2.37%); assay type: functional
[27] = test system: HeLa; experiment: Cytotoxicity against human HeLa cells after 48 hrs by MTT assay; assay type: functional, cell-based; how it was run: as §1
[28] = test system: NCI-H460; experiment: Disruption of mitochondrial membrane potential in human NCI-H460 cells after 24 hrs by JC-1 staining based flow cytometric method; assay type: functional, cell-based; how it was run: as §2
[29] = test system: NCI-H460; experiment: Induction of apoptosis in human NCI-H460 cells assessed as appearance of hyper-condensed nuclei after 24 hrs by Hoechst 33258 staining based fluorescence assay; assay type: functional, cell-based
How it was run: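 NCI-H460 cells were treated 24 h at 5 or 10 µM, with untreated cells as control. Nuclei were stained with Hoechst 33258 and inspected by fluorescence for chromatin condensation.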

[30] = Resistant factor, ratio of IC50 for human A549/TR cells to IC50 for human A549 cells; assay type: functional; how it was run: as §4
[31] = test system: HepG2; experiment: Cytotoxicity against human HepG2 cells after 48 hrs by MTT assay; assay type: functional, cell-based; details: HepG2, 48 h; how it was run: as §1
[32] = test system: NCI-H460; experiment: Induction of apoptosis in human NCI-H460 cells assessed as necrotic cells at 5 uM after 24 hrs by Annexin V-FITC/propidium iodide staining based flow cytometric method (reference value: 1.84%); assay type: functional

SMILES: COc1ccc(/C=C/C(=O)c2cc(OC)c(OC)c(OC)c2)cc1OCC(=O)Nc1ccccc1Cl
- IC50 [1]: 8.42 µM
- Activity [2]: 83.6%
- Activity [3]: 23.7%
- Activity [4]: 4.86%
- Activity [5]: 29%
- Activity [6]: Dose-dependent effect
- IC50 [7]: 5.8 µM
- IC50 [8]: 5.95 µM
- Activity [9]: 59.12%
- IC50 [10]: 3.75 µM
- Activity [11]: 3.13%
- Activity [12]: Dose-dependent effect
- Activity [13]: Active
- Activity [14]: Active
- Activity [15]: 22.7%
- Activity [16]: 3.45%
- Activity [17]: 20.81%
- Ratio IC50 [18]: 1.31
- IC50 [19]: 6.25 µM
- Activity [20]: 16.9%
- Activity [21]: 1.95%
- Activity [22]: Dose-dependent effect
- IC50 [23]: > 50 µM
- Activity [24]: 72.4%
- Activity [25]: Dose-dependent effect
- Activity [26]: 11.88%
- IC50 [27]: 4.53 µM
- Activity [28]: Dose-dependent effect
- Activity [29]: Dose-dependent effect
- Ratio IC50 [30]: 1.2
- IC50 [31]: 4.06 µM
- Activity [32]: 1.1%

Source: ChEMBL document CHEMBL4028810, “Synthesis and biological evaluation of novel chalcone derivatives as a new class of microtubule destabilizing agents” (Eur J Med Chem, 2017)
